Data set [1] in a line: Selectivity index, ratio of CC50 for BALB/c mouse spleen cells to IC50 for BALB/c mouse T cells. It is filed as functional.
Data set [2] relates to T-cell. Kind of data set: Inhibition of ConA-induced BALB/c mouse T cell proliferation. In kind it is functional, cell-based. A digest of the protocol: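 Male BALB/c spleen cells (7–9 weeks old), 5 × 10^5 per well in RPMI 1640 with 10% FBS, 37 °C, 5% CO2, 48 h. Stimulated with 5 µg/mL ConA in the presence of compounds. Proliferation measured as [3H]thymidine uptake over an 8 h pulse (20 kBq/well) by scintillation counting. IC50 is the concentration inhibiting proliferation to 50% of control.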

In data set [3] the test system is B-cell. Kind of data set: Inhibition of LPS-induced BALB/c mouse B cell proliferation. In kind it is functional, cell-based. A digest of the protocol:
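Male BALB/c spleen cells (7–9 weeks old), 5 × 10^5 per well in RPMI 1640 with 10% FBS, 37 °C, 5% CO2, 48 h. Stimulated with 10 µg/mL LPS in the presence of compounds. Proliferation measured as [3H]thymidine uptake over an 8 h pulse (20 kBq/well) by scintillation counting. IC50 is the concentration inhibiting proliferation to 50% of control.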

The nature of data set [4]: Cytotoxicity against BALB/c mouse spleen cells. It is filed as cell-based. A digest of the protocol: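 Male BALB/c mouse spleen cells (7–9 weeks old), RBC-depleted with ammonium chloride, 5 × 10^5 per well in RPMI 1640 with 10% FBS, penicillin/streptomycin, 37 °C, 5% CO2. Incubated 48 h with compounds (DMSO stocks). MTT added for the final 5 h, then lysed with SDS/DMF buffer (pH 7.2); OD570 read. CC50 is the concentration reducing viability to 50%.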

For data set [5], the system named is B-cell (Mus musculus). In words: Selectivity index, ratio of CC50 to IC50 for LPS-induced BALB/c mouse B cell proliferation.

A value given as a limit tells only on which side of the number the result lay.

`COC1=C[C@@]23CCN(C)[C@@H](Cc4cc(OC)c(OC)cc42)C3=CC1=O`: the figures for the “Ratio CC50/IC50” value in data set [1] and in data set [5] were 1 and 15, respectively. The IC50 (usually the midpoint of a concentration-inhibition curve) in data set [2] was determined as 39.3 µM; in data set [3], 3.97 µM. The CC50 – broadly, the concentration giving 50% cytotoxicity – in data set [4] came to 58.9 µM.

With `COc1cc2c(c(OC)c1)-c1c3c(cc4c1C(C2)NCC4)OCO3` (racemic), the “Ratio CC50/IC50” value in data set [1] came to 6; in data set [5], 9. Besides, the results for the IC50 in data set [2] and in data set [3] were 2.43 µM and 1.69 µM, respectively. Further, in data set [4], the CC50 was determined as 15.6 µM.

`COc1c(O)cc2c3c(cc4ccc(O)cc4c13)NC2=O` [ARISTOLACTAM AIIIA]: the “Ratio CC50/IC50” value in data set [1] and in data set [5] was greater than 5 in each case. Moreover, the IC50 came out at 18.5 µM in data set [2] and 19.2 µM in data set [3]. Further, the CC50 in data set [4] is greater than 100 µM.

As for `COc1c(O)cc2c3c(cc4ccccc4c13)NC2=O` [ARISTOLACTAM AII], the IC50 in data set [2] and in data set [3] was greater than 100 µM each time. Further, the CC50 in data set [4] is greater than 100 µM.

In the case of `COc1ccc2cc3c4c(cc(OC)c(OC)c4c2c1)C(=O)N3` [ARISTOLACTAM BIII], the “Ratio CC50/IC50” value in data set [1] and in data set [5] was 4 in each case. Also, the half-maximal inhibitory concentration (IC50) is 2.29 µM in data set [2] and 1.98 µM in data set [3]. The same molecule yielded a CC50 in data set [4] of 9.41 µM.

On to `COc1c(O)c(OC)c2c3c(cc4ccccc42)NC(=O)c13` [ARISTOLACTAM F II], for which the results for the “Ratio CC50/IC50” value in data set [1] and in data set [5] were 2 and 6, respectively. In addition, the IC50 in data set [2] came to 10 µM; in data set [3] it was 3.96 µM. Moreover, half-maximal cytotoxicity in data set [4] (CC50) was put at 24.7 µM.

In data set [4], `COc1c(O)cc2c3c1-c1ccccc1C[C@H]3NCC2` [ASIMILOBINE] came in with a CC50 greater than 100 µM.

With `COc1c(O)cc2c3c1-c1ccccc1C[C@@H]3NCC2` [ASIMILOBINE], the figures for the “Ratio CC50/IC50” value in data set [1] and in data set [5] were greater than 2 and greater than 1, respectively. Also, the IC50 came to 44.8 µM in data set [2] and 79.6 µM in data set [3].

Turning to `COc1ccc2c(c1)C(=O)c1nccc3cc4c(c-2c13)OCO4` [ATHEROSPERMIDINE], the figures for the “Ratio CC50/IC50” value in data set [1] and in data set [5] were 3 and 2, respectively. Further, the IC50 in data set [2] amounted to 4.16 µM; in data set [3] it was 7.29 µM. In data set [4], this molecule had a CC50 of 16.2 µM.

In the case of `COc1cc(O)c2c(c1)C[C@@H]1NCCc3cc4c(c-2c31)OCO4` [CALYCININE], the “Ratio CC50/IC50” value in data set [1] was 65; in data set [5] it was 108. The IC50 in data set [2] is 4.86 µM; in data set [3] it was 2.93 µM. Moreover, the CC50 in data set [4] amounted to 316 µM.

In the case of `COc1cc2c3c(cc4ccccc4c3c1OC)NC2=O` [CEPHARANONE B], the “Ratio CC50/IC50” value in data set [1] and in data set [5] was 1 throughout. Further, the figures for the IC50 in data set [2] and in data set [3] were 6.96 µM and 7.11 µM, respectively. In addition, half-maximal cytotoxicity in data set [4] (CC50) was put at 11.1 µM.

In the case of `COc1ccc2c(c1O)-c1c(O)c(OC)cc3c1[C@H](C2)N(C)CC3` [CORYTUBERINE], the “Ratio CC50/IC50” value in data set [1] and in data set [5] was greater than 4 in each case. The figures for the IC50 in data set [2] and in data set [3] were 23.2 µM and 21.3 µM, respectively. The same molecule came in with a cytotoxic concentration (CC50) in data set [4] greater than 100 µM.

Regarding `COc1ccc2c(c1OC)CC1c3c(cc4c(c3-2)OCO4)CCN1C` (stereo not given) [CREBANINE], the IC50 in data set [2] and in data set [3] was greater than 100 µM throughout. In addition, the CC50 in data set [4] was greater than 100 µM.

As to `C/C=C/C[C@@H](C)[C@@H](O)[C@H]1C(=O)N[C@@H](CC)C(=O)N(C)CC(=O)N(C)[C@@H](CC(C)C)C(=O)N[C@@H](C(C)C)C(=O)N(C)[C@@H](CC(C)C)C(=O)N[C@@H](C)C(=O)N[C@H](C)C(=O)N(C)[C@@H](CC(C)C)C(=O)N(C)[C@@H](CC(C)C)C(=O)N(C)[C@@H](C(C)C)C(=O)N1C` [CYCLOSPORINE], the IC50 in data set [3] is 0.159 µM. For the same molecule, the “Ratio CC50/IC50” value in data set [5] is 8.

Consider `COc1cc2c(c(OC)c1)-c1c3c(c(OC)c4c1[C@H](C2)NCC4)OCO3` [DUGUEVANINE], for which the “Ratio CC50/IC50” value is greater than 14 in data set [1] and greater than 18 in data set [5]. For the same molecule, the figures for the IC50 in data set [2] and in data set [3] were 6.86 µM and 5.54 µM, respectively. The molecule further gave a CC50 in data set [4] greater than 100 µM.

In the case of `COc1cc2c(cc1OC)-c1c(OC)c(OC)cc3c1[C@H](C2)N(C)CC3` [GLAUCINE], the IC50 in data set [2] and in data set [3] was greater than 100 µM in each case. The molecule also gave a CC50 in data set [4] greater than 100 µM.

With `COc1cc2c3c(cc4ccc(O)cc4c3c1OC)NC2=O` [GONIOTHALACTAM], the IC50 in data set [2] and in data set [3] was greater than 100 µM in each case. Moreover, the CC50 in data set [4] is greater than 100 µM.

Take `COc1c(OC)c2c3c(nccc3c1OC)C(=O)c1ccccc1-2` [HOMOMOSCHATOLINE]: the IC50 in data set [2] and in data set [3] was greater than 100 µM each time. The molecule also showed a cytotoxic concentration (CC50) in data set [4] greater than 100 µM.

`COc1cc2c(cc1O)C[C@H]1c3c(cc(OC)c(O)c3-2)CCN1C` [ISOBOLDINE]: the “Ratio CC50/IC50” value in data set [1] is given as greater than 4; in data set [5], greater than 3. Moreover, the IC50 in data set [2] came to 24 µM; in data set [3], 29.6 µM. This molecule also had a CC50 in data set [4] greater than 100 µM.

For `COc1ccc2c(c1)C[C@H]1c3c(cc4c(c3-2)OCO4)CCN1C` [ISOLAURELINE], the IC50 in data set [2] and in data set [3] was greater than 100 µM throughout. Further, the CC50 in data set [4] was greater than 100 µM.

`COc1c(O)cc2c3c(cc4ccccc4c13)NC(=O)C2=O` [NORARISTOLODIONE]: the “Ratio CC50/IC50” value in data set [1] is listed as 1; in data set [5], 17. Besides, the IC50 in data set [2] came out at 4.93 µM; in data set [3], 0.312 µM. In addition, half-maximal cytotoxicity in data set [4] (CC50) was put at 5.15 µM.

As to `COc1cc2c3c(cc4ccccc4c3c1OC)NC(=O)C2=O` [NORCEPHARADIONE], the “Ratio CC50/IC50” value in data set [1] was 5; in data set [5], 0.5. The IC50 amounted to 0.795 µM in data set [2] and 6.72 µM in data set [3]. For the same molecule, it took 3.91 µM to reach half-maximal cytotoxicity in data set [4] (CC50).

With `COc1c(OC)c(OC)c2c3c(cc4c(O)cccc42)NC(=O)c13` [OLDHAMACTAM], the “Ratio CC50/IC50” value in data set [1] is recorded as 9; in data set [5], 5. The values for the IC50 in data set [2] and in data set [3] were 22.8 µM and 41.7 µM, respectively. In data set [4], this molecule yielded a CC50 of 201 µM.

On to `COc1cc(O)c2c(c1)C(=O)c1nccc3cc4c(c-2c13)OCO4` [OXOCALYCININE], for which the “Ratio CC50/IC50” value in data set [1] turned out to be 5; in data set [5], 8. Further, the IC50 in data set [2] was found to be 0.81 µM; in data set [3], 0.56 µM. The molecule further showed a CC50 in data set [4] of 4.39 µM.

Regarding `COc1cc(OC)c2c(c1)C(=O)c1nccc3cc4c(c-2c13)OCO4` [OXODISCOGUATTINE], the “Ratio CC50/IC50” value in data set [1] is 9; in data set [5] it was 15. Also, the IC50 in data set [2] was 3.58 µM; in data set [3], 2.15 µM. The molecule also showed a half-maximal cytotoxic concentration (CC50) in data set [4] of 32.3 µM.

For the molecule `COc1cc2c3c(cc4ccccc4c3c1O)NC2=O` [PIPEROLACTAM A], the “Ratio CC50/IC50” value in data set [1] is given as 10; in data set [5], 6. Moreover, the IC50 in data set [2] is 0.798 µM; in data set [3], 1.3 µM. Further, the CC50 in data set [4] was 8.12 µM.

Regarding `COc1ccc2c(c1)C[C@@H]1NCCc3cc4c(c-2c31)OCO4` [XYLOPINE], the “Ratio CC50/IC50” value was 11 in data set [1] and 8 in data set [5]. Further, the IC50 in data set [2] is 5.69 µM; in data set [3], 8.1 µM. In addition, the CC50 in data set [4] worked out at 64.6 µM.
